In ChEMBL document CHEMBL5608261, “Pharmacophore Establishment and Optimization of Saturated 1,6-Naphthyridine-Fused Quinazolinones that Inhibit Meningoencephalitis-Causing Naegleria fowleri” (J Med Chem, 2024):
In brackets after ≈: the same amount, converted by molar mass.

How the values were obtained:
[1] = Selectivity index, ratio of CC50 for cytotoxicity against human SH-SY5Y cells to EC50 for anti-amoebic activity against Naegleria fowleri Nf69 (ATCC 30215) assessed as inhibition of amoeba growth; assay type: toxicity, cell-based; conditions: for selectivity ratio: SH-SY5Y cells, read-out: Ratio CC50/EC50
[2] = Kinetic solubility of compound at pH 7.4 incubated for 24 hrs by HPLC analysis; assay type: physicochemical; conditions: buffer, pH 7.4, read-out: Kinetic_solubility
[3] = (§1) Cytotoxicity against human SH-SY5Y cells assessed as reduction in cell viability incubated for 72 hrs by CellTiter-Glo assay; assay type: toxicity, cell-based; conditions: SH-SY5Y cells
Summary of the method: (§2)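 SH-SY5Y cells at 2000 per well attached overnight at 37 °C. Compound from 20 mM DMSO stocks was added in triplicate as a dose series starting at 20 μM, with doxorubicin as positive control.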

[4] = Metabolic stability in CD-1 mouse liver microsomes assessed as half-life incubated for 60 mins by LC-MS/MS analysis; assay type: ADME, Microsome; conditions: 1 h
Summary of the method: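 Half-life measured in CD-1 mouse liver microsomes with NADPH over a 60 min exposure.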

Naegleria fowleri [5] = test: Anti-ameobic activity against Naegleria fowleri Nf69 (ATCC 30215) trophozoites assessed as inhibition of amoeba growth incubated for 48 hrs by CellTiter-Glo assay; assay type: functional, organism-based
Summary of the method: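 Axenic Nf69 trophozoites were seeded at 1 × 10^4 cells/mL in Nelson's complete medium with 10% heat-inactivated FBS. Compound was added at 20 to 0.375 μM (lower ranges for very potent compounds), with vehicle controls, for 48 h at 37 °C and 5% CO2. CellTiter-Glo luminescence gave % growth inhibition versus controls, and triplicate means were fitted to dose–response curves for EC50.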

SH-SY5Y = test: as §1; assay type: toxicity, cell-based; conditions: sh-sy5y, 72 h; summary of the method: as §2
Naegleria fowleri [6] = test: Anti-ameobic activity against Naegleria fowleri Nf69 (ATCC 30215) trophozoites infected in female CD-1 mouse model assessed as survival rate at 5 mg/kg, ip pre-infected for 48 hrs from day 0 followed by once daily compound administration from day 2 to day 6 and measured on day 14 post-infection relative to control; assay type: functional; conditions: 312 h, time 13 day
Summary of the method: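 Female CD-1 mice (n = 6/group) were infected intranasally with Nf69 trophozoites on day 0. After a 48 h establishment period, they received IP dosing at 5 mg/kg once daily for 5 days, alongside a vehicle-only infected control group. Survival was followed for 14 days with Kaplan–Meier analysis. Survivor brain tissue was cultured for amoeba, and survival counted only mice whose brains were free of amoeba.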

[7] = Naegleria fowleri, Nf69 (ATCC 30215), 48 h

SMILES | Ratio CC50/EC50 [1] | solubility kinetic at 24 h [2] | CC50 at 72 h [3] | t1/2 [4] | EC50 (Naegleria fowleri [5]) | selectivity ratio [1] | CC50 (SH-SY5Y) | EC50 (Naegleria fowleri [5]; [7]) | survival at 5 mg/kg (Naegleria fowleri [6])
CN1CCC[C@@H]2c3nc4ccc(C(F)(F)F)cc4c(=O)n3CC[C@H]21 (racemic) | > 18.2 | 159 µM (≈ 53.6 µg/mL) | > 20 µM | 21.2 min | 1.1 µM | – | – | – | –
COc1cc2nc3n(c(=O)c2cc1Cl)CC[C@@H]1[C@@H]3CCCN1CCN1CCCC1 (racemic) | – | 172 µM (≈ 71.7 µg/mL) | – | > 145 min | – | > 27 | > 20 µM | 0.74 µM | –
COc1cc2nc3n(c(=O)c2cc1Cl)CC[C@@H]1[C@@H]3CCCN1CCN1CCOCC1 (racemic) | – | 43.1 µM (≈ 18.7 µg/mL) | – | 29.8 min | – | > 38.5 | > 20 µM | 0.52 µM | –
COc1cc2nc3n(c(=O)c2cc1Cl)CC[C@@H]1[C@@H]3CCCN1CC1CC1 (racemic) | – | 76.1 µM (≈ 28.5 µg/mL) | – | 12.6 min | – | 43.5 | 1 µM | 0.023 µM | –
C[C@@H]1[C@H](O)[C@@H](C)/C=C/C=C/C=C/C=C/C=C/C=C/C=C/[C@H](O[C@@H]2O[C@H](C)[C@@H](O)[C@H](N)[C@@H]2O)C[C@@H]2O[C@](O)(C[C@@H](O)C[C@@H](O)[C@H](O)CC[C@@H](O)C[C@@H](O)CC(=O)O[C@H]1C)C[C@H](O)[C@H]2C(=O)O [AMPHOTERICIN B] | – | – | – | – | – | – | – | – | 17%
